These results are taken from ChEMBL document CHEMBL1124089, “Binaltorphimine-related bivalent ligands and their kappa opioid receptor antagonist selectivity” (J Med Chem, 1988).

Structures are written as SMILES.

What is called IC50 is the concentration at which inhibition is half-maximal.

Test [1] in a line: Ratio of IC50 morphine and antagonist binding to opioid receptor.
The target of test [2] is Kappa-type opioid receptor (Cavia porcellus) (UniProt P41144). Briefly: Antagonistic activity for Opioid receptor kappa 1 in guinea pig ileal longitudinal muscle at 20 nM. In kind it is functional.
In test [3] the target is Delta-type opioid receptor (Mus musculus) (UniProt P32300). Briefly: Ratio of IC50 DADLE and antagonist binding to delta opioid receptor.
Test [4] addresses T1, Opioid receptor (mu and kappa) (Cavia porcellus) (UniProt P41144+P97266). Nature of the test: Ratio of IC50 ethylketazocine and antagonist binding to opioid receptor. The class given is protein assay.
Test [5] deals with Delta-type opioid receptor (Mus musculus) (UniProt P32300). Nature of the test: Ratio of IC50 DADLE and antagonist binding to delta opioid receptor; Not calculated.
Test [6] deals with T2, Opioid receptor (mu and kappa) (Cavia porcellus, UniProt P41144+P97266). Briefly: Agonistic activity in guinea pig ileal longitudinal muscle. In kind it is functional, tissue-based, Muscle tissue.
The target in test [7] is Delta-type opioid receptor (Mus musculus, UniProt P32300). Briefly: Agonistic activity in mouse vas deferens. In kind it is functional, tissue-based.
For test [8], the target named is T2, Opioid receptor (mu and kappa). Briefly: Agonistic activity in guinea pig ileal longitudinal muscle after beta-FNA (200 nM) 60 min treatment. The class given is functional, tissue-based, Muscle tissue. Put shortly:
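GPI pretreated with beta-FNA so that functional mu receptors are absent; agonist IC50 determined in this tissue and compared with IC50 in untreated GPI.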

Test [9] is described as follows: Ratio of antagonistic activity for delta and kappa receptors. The class given is functional. Put shortly:
(§1)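 Selectivity ratios mu/kappa and delta/kappa calculated from Ke values; Ke = [antagonist]/(IC50 ratio − 1), using ethylketazocine (kappa) and morphine (mu) in GPI and DADLE (delta) in MVD.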

The target of test [10] is Kappa-type opioid receptor (Cavia porcellus) (UniProt P41144). Nature of the test: Antagonistic activity for Opioid receptor kappa 1 in guinea pig ileal longitudinal muscle at 200 nM. The class given is functional.
Test [11] deals with Delta-type opioid receptor (Mus musculus) (UniProt P32300). Briefly: Antagonistic activity for Opioid receptor delta 1 in mouse vas deferens at 200 nM. The class given is functional, tissue-based.
For test [12], the target named is T1, Opioid receptor (mu and kappa) (Cavia porcellus). Nature of the test: Ratio of antagonistic activity for mu and kappa receptors. The class given is functional. The method, boiled down:
as §1

In test [13] the target is Mu-type opioid receptor (Cavia porcellus) (UniProt P97266). Nature of the test: Antagonistic activity for Opioid receptor mu 1 in guinea pig ileal longitudinal muscle at 200 nM. In kind it is functional.
Test [14] deals with Delta-type opioid receptor (Mus musculus) (UniProt P32300). The note with it: Vas deferens, 20 nM.
The target in test [15] is Kappa-type opioid receptor (Cavia porcellus) (UniProt P41144). Nature of the test: Antagonistic activity for Opioid receptor kappa 1 of guinea pig ileal longitudinal muscle at 100 nM. In kind it is functional.
Test [16] has as its target Mu-type opioid receptor (Cavia porcellus) (UniProt P97266). The note with it: 100 nM.
Test [17] has the same target. The note with it: 20 nM.
Test [18] addresses Delta-type opioid receptor (Mus musculus) (UniProt P32300). The note with it: Vas deferens, 200 nM.
Test [19] shares this target. Briefly: Antagonistic activity for Opioid receptor delta 1 in mouse vas deferens preparation at 100 nM. In kind it is functional.
Test [20] addresses Mu-type opioid receptor (Cavia porcellus) (UniProt P97266). Nature of the test: Antagonistic activity for Opioid receptor mu 1 in guinea pig ileal longitudinal muscle at 100 nM. The class given is functional.

Sequence of Delta-type opioid receptor (P32300 whole entry): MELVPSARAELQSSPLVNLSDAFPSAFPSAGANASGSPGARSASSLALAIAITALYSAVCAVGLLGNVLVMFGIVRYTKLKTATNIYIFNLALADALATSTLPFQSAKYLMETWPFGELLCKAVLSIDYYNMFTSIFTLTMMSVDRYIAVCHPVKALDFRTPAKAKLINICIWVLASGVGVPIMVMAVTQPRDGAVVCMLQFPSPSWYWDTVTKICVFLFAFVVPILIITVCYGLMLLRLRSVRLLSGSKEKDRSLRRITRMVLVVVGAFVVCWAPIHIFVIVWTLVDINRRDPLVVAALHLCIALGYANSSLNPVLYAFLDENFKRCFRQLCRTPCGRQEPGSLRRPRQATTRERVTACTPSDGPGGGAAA
Sequence of Delta-type opioid receptor (Mus musculus) (P32300 whole entry): as above
T1 sequence (P41144 whole entry, looked up): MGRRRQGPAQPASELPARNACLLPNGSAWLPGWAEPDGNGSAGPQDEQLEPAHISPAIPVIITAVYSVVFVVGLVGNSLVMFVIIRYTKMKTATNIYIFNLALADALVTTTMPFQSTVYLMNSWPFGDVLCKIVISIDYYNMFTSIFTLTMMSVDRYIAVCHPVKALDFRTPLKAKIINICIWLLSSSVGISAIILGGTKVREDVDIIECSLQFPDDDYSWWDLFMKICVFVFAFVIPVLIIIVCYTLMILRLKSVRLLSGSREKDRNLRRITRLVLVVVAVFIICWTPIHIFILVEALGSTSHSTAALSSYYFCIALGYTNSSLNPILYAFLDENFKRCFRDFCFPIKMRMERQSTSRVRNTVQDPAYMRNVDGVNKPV
T1 sequence (P97266 whole entry, looked up): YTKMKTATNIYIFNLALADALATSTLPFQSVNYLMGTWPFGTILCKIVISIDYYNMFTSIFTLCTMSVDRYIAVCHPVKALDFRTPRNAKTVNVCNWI
Sequence of Kappa-type opioid receptor (Cavia porcellus) (P41144 whole entry): as the sequence (P41144 whole entry, looked up) above
Sequence of Mu-type opioid receptor (Cavia porcellus) (P97266 whole entry): as the sequence (P97266 whole entry, looked up) above

Take `COc1ccc2c3c1O[C@H]1c4[nH]c5c(c4C[C@@]4(O)[C@@H](C2)N(CC2CC2)CC[C@]314)C[C@@]1(O)[C@H]2Cc3ccc(OC)c4c3[C@@]1(CCN2CC1CC1)[C@H]5O4`: the Ratio in test [1] was 0.8; in [3] it was 0.6; in test [4] it was 3.8. Further, the Ke in test [2] worked out at 7.1 nM.
Turning to `CC(=O)Oc1ccc2c3c1O[C@H]1c4[nH]c5c(c4C[C@@]4(OC(C)=O)[C@@H](C2)N(CC2CC2)CC[C@]314)C[C@@]1(OC(C)=O)[C@H]2Cc3ccc(OC(C)=O)c4c3[C@@]1(CCN2CC1CC1)[C@H]5O4`, the Ratio was 1.2 in test [1], 1.4 in test [5] and 1.6 in [4].
Turning to `CN1CC[C@]23c4c5ccc(O)c4O[C@H]2c2[nH]c4c(c2C[C@@]3(O)[C@H]1C5)C[C@@]1(O)[C@H]2Cc3ccc(O)c5c3[C@@]1(CCN2C)[C@H]4O5`, the IC50 in test [6] stood at 250 nM; in test [7], 170 nM; in [8], 2630 nM. Moreover, the Ratio in test [1] came to 0.88; in test [3], 1.1; in [4] it was 1.6.
For `COc1ccc2c3c1O[C@H]1c4[nH]c5c(c4C[C@H]4[C@@H](C2)N(C)CC[C@]314)C[C@H]1[C@H]2Cc3ccc(OC)c4c3[C@@]1(CCN2C)[C@H]5O4`, the figures for the IC50 in test [6] and in test [7] were 330 nM and 1000 nM, respectively. Also, the Ratio in test [1] came out at 0.51; in [3], 0.93; in [4] it was 0.43.
`COc1ccc2c3c1O[C@H]1c4[nH]c5c(c4C[C@@]4(O)[C@@H](C2)N(CC2CC2)CC[C@]314)C[C@@]1(O)[C@H]2Cc3ccc(O)c4c3[C@@]1(CCN2CC1CC1)[C@H]5O4`: the Selectivity ratio in test [9] worked out at 35; in [12], 29. Also, the Ke was found to be 1.3 nM in [10], 45 nM in [11] and 38 nM in test [13]. Further, the Ratio came out at 6.3 in test [1], 5.4 in test [3] and 153 in test [4].
With `Cn1c2c(c3c1[C@@H]1Oc4c(O)ccc5c4[C@@]14CCN(CC1CC1)[C@H](C5)[C@]4(O)C3)C[C@@]1(O)[C@H]3Cc4ccc(O)c5c4[C@@]1(CCN3CC1CC1)[C@H]2O5`, the Selectivity ratio turned out to be 41 in test [9] and 79 in test [12]. The Ratio was 2.8 in test [1], 4.5 in [3] and 148 in test [4]. Also, the Ke turned out to be 5.7 nM in [14], 0.14 nM in test [15] and 11 nM in [16].
Take `CN1CC[C@]23c4c5ccc(O)c4O[C@H]2c2[nH]c4c(c2C[C@H]3[C@H]1C5)C[C@H]1[C@H]2Cc3ccc(O)c5c3[C@@]1(CCN2C)[C@H]4O5`: the results for the IC50 in test [6] and in test [7] were 53 nM and 52 nM, respectively. Further, the results for the Ratio in [1], in test [3] and in test [4] were 0.68, 0.85 and 0.79, respectively.
As for `Oc1ccc2c3c1O[C@H]1c4[nH]c5c(c4C[C@@]4(O)[C@@H](C2)N(CC2CC2)CC[C@]314)C[C@@]1(O)[C@H]2Cc3ccc(O)c4c3[C@@]1(CCN2CC1CC1)[C@H]5O4`, the Selectivity ratio in test [9] was determined as 49; in test [12], 32. The Ke is 13 nM in test [17], 20 nM in test [18] and 0.41 nM in [15]. The Ratio in [1] was found to be 2.6; in test [3] it was 2; in test [4], 49.1.
On to `Oc1ccc2c3c1O[C@H]1c4[nH]ccc4C[C@@]4(O)[C@@H](C2)N(CC2CC2)CC[C@]314`, for which the figures for the Selectivity ratio in test [9] and in test [12] were 1.5 and 0.3, respectively. In addition, the Ke in [19] is 3.2 nM; in test [15], 2.1 nM; in test [20], 0.65 nM. Further, the values for the Ratio in test [1], in test [3] and in test [4] were 155, 32.3 and 49.5, respectively.
Turning to `CC(=O)O[C@@]12Cc3c([nH]c4c3C[C@@]3(OC(C)=O)[C@H]5Cc6ccc(O)c7c6[C@@]3(CCN5CC3CC3)[C@H]4O7)[C@@H]3Oc4c(O)ccc5c4[C@@]31CCN(CC1CC1)[C@@H]2C5`, the Selectivity ratio in [9] amounted to 32; in [12], 111. Further, the Ke in test [19] came to 12 nM; in test [15], 0.38 nM; in [20], 42 nM. Also, the Ratio in test [1] turned out to be 3.4; in [3], 9.2; in test [4], 261.
